Source: ChEMBL document CHEMBL1828506, “New fluorine-containing hydrazones active against MDR-tuberculosis” (Eur J Med Chem, 2011)
Values after ≈ are worked out from the molar mass of the structure shown.

What was measured:
[1] = tested on: Mycobacterium tuberculosis; experiment: Antimycobacterial activity against multidrug-resistant Mycobacterium tuberculosis A8 241 after 28 days by colony forming unit determination; format: functional; conditions: A8 241, 672 h
How it was run: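 Compounds added to Sula liquid medium as DMSO solutions (DMSO at most 2%), incubated at 37 °C for 28 days. MIC is the lowest concentration giving visible growth inhibition. Activity was confirmed by CFU counts after subculture onto drug-free Löwenstein-Jensen solid medium.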

[2] = Selectivity index, ratio of IC50 for human HepG2 cells to MIC for multidrug-resistant Mycobacterium tuberculosis A8 241; format: functional

| SMILES | MIC [1] [µg/mL] | Selectivity Index [2] |
| --- | --- | --- |
| O=C(N/N=C/Nc1ccc(C(=O)O)c(O)c1)c1ccc(C(F)(F)F)cc1 | 0.5 (≈ 1.36 µM) | – |
| O=C(N/N=C/Nc1ccc(C(=O)O)c(O)c1)c1cccc(C(F)(F)F)c1 | 0.5 (≈ 1.36 µM) | – |
| O=C(N/N=C/Nc1ccc(C(=O)O)c(O)c1)c1ccc(F)cc1 | 0.5 (≈ 1.58 µM) | – |
| O=C(N/N=C/Nc1ccc(C(=O)O)c(O)c1)c1cccc(F)c1 | 0.5 (≈ 1.58 µM) | 592.64 |
| O=C(O)c1ccc(N/C=N/NC(=O)c2ccccc2F)cc1O | 0.5 (≈ 1.58 µM) | 767.77 |
| O=C(N/N=C/N1CCN(c2cc3c(cc2F)c(=O)c(C(=O)O)cn3C2CC2)CC1)c1ccc(C(F)(F)F)cc1 | 0.5 (≈ 0.917 µM) | 378.41 |
| O=C(N/N=C/N1CCN(c2cc3c(cc2F)c(=O)c(C(=O)O)cn3C2CC2)CC1)c1cccc(C(F)(F)F)c1 | 0.5 (≈ 0.917 µM) | 351.15 |
| O=C(N/N=C/N1CCN(c2cc3c(cc2F)c(=O)c(C(=O)O)cn3C2CC2)CC1)c1ccc(F)cc1 | 0.5 (≈ 1.01 µM) | 1268.58 |
| O=C(N/N=C/N1CCN(c2cc3c(cc2F)c(=O)c(C(=O)O)cn3C2CC2)CC1)c1cccc(F)c1 | 0.5 (≈ 1.01 µM) | 804.76 |
| CCn1cc(C(=O)O)c(=O)c2cc(F)c(N3CCN(/C=N/NC(=O)c4ccc(C(F)(F)F)cc4)CC3)cc21 | 5 (≈ 9.37 µM) | 3.98 |
| CCn1cc(C(=O)O)c(=O)c2cc(F)c(N3CCN(/C=N/NC(=O)c4cccc(F)c4)CC3)cc21 | 5 (≈ 10.3 µM) | 38 |
| Nc1ccc(C(=O)O)c(O)c1 [AMINOSALICYLIC ACID] | 0.25 (≈ 1.63 µM) | – |
| O=C(O)c1cn(C2CC2)c2cc(N3CCNCC3)c(F)cc2c1=O [CIPROFLOXACIN] | 1.5 (≈ 4.53 µM) | 110.37 |
| NNC(=O)c1ccncc1 [ISONIAZID] | 1 (≈ 7.29 µM) | – |
| CCn1cc(C(=O)O)c(=O)c2cc(F)c(N3CCNCC3)cc21 [NORFLOXACIN] | 10 (≈ 31.3 µM) | 15.87 |
